Source: ChEMBL document CHEMBL1268902, “9-Dihydroerythromycin ethers as motilin agonists--developing structure-activity relationships for potency and safety” (Bioorg Med Chem, 2010)
In brackets after ≈: the same amount, converted by molar mass.

What was measured:
[1] = Induction of contraction in rabbit smooth muscle; type: functional, tissue-based, Oryctolagus cuniculus, Muscle tissue
In short: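 Rabbit smooth muscle contractility assay; EC50 taken as the concentration giving 50% of maximal possible contraction.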

Streptococcus pneumoniae = experiment: Antibacterial activity against erythromycin-sensitive Streptococcus pneumoniae ATCC 6301; type: functional
In short: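 MIC determined by growth inhibition; routine screening used the highly erythromycin-sensitive strain S. pneumoniae ATCC6301.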

[2] = Induction of contraction in rabbit smooth muscle at EC90 concentration after three cycles of administration and washout measured after 4th dose; type: functional, Oryctolagus cuniculus, Muscle tissue
In short: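 Rabbit smooth muscle contractility; drug applied at EC90 concentration through three cycles of administration and washout, tachyphylaxis reported as % contractility response then obtained.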

hERG (KCNH2) [3] = molecular target: T1, hERG (KCNH2) (Homo sapiens, UniProt Q12809); experiment: Inhibition of human ERG at 30 uM
hERG (KCNH2) [4] = molecular target: T1, hERG (KCNH2); experiment: Inhibition of human ERG at 300 uM

T1 sequence (Q12809 whole entry): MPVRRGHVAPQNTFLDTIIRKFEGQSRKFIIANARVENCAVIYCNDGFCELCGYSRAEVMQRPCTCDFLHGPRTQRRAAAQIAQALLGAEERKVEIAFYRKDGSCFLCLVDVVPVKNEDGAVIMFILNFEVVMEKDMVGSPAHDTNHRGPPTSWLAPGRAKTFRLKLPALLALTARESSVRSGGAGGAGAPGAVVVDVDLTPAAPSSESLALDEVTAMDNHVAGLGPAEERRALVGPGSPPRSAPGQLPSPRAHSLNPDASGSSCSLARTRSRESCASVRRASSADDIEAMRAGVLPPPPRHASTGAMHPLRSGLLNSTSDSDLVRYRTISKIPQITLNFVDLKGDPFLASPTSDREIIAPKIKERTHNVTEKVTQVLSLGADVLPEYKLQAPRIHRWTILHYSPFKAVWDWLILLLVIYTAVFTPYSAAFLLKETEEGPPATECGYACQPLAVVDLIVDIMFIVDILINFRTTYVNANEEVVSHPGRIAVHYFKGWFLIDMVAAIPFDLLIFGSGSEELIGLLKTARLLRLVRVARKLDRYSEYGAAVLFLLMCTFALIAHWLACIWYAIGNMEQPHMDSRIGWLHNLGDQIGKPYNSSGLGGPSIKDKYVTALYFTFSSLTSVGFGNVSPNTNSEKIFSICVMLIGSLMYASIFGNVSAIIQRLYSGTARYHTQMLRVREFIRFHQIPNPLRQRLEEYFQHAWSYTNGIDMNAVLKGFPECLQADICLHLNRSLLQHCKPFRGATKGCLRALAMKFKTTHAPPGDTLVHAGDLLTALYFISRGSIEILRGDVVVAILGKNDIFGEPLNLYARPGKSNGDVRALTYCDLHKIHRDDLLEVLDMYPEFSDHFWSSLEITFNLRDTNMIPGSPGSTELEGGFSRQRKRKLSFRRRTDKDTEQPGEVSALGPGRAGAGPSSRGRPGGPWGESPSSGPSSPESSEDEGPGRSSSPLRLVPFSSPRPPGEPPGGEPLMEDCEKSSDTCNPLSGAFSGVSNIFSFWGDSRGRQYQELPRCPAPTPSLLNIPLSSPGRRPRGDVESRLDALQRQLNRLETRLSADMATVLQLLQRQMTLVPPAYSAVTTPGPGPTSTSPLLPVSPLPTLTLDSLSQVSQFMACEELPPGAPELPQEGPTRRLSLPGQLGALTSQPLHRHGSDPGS

SMILES | EC50 [1] [µM] | MIC (Streptococcus pneumoniae) [µg/mL] | Activity [2] [%] | inhibition at 30 µM (hERG (KCNH2) [3]) [%] | inhibition at 300 µM (hERG (KCNH2) [4]) [%]
CCNC(=O)NCCO[C@@H]1[C@H](C)[C@@H](O)[C@](C)(O)[C@@H](CC)OC(=O)[C@H](C)[C@@H](O[C@H]2C[C@@](C)(OC)[C@@H](O)[C@H](C)O2)[C@H](C)[C@@H](O[C@@H]2O[C@H](C)C[C@H](N(C)C(C)C)[C@H]2O)[C@](C)(O)C[C@H]1C | 0.1 | > 128 | 88 | 20 | 57
CCOC(=O)NCCO[C@@H]1[C@H](C)[C@@H](O)[C@](C)(O)[C@@H](CC)OC(=O)[C@H](C)[C@@H](O[C@H]2C[C@@](C)(OC)[C@@H](O)[C@H](C)O2)[C@H](C)[C@@H](O[C@@H]2O[C@H](C)C[C@H](N(C)C(C)C)[C@H]2O)[C@](C)(O)C[C@H]1C | 0.1 | 64 (≈ 72.8 µM) |  | 67 | 100
CC[C@H]1OC(=O)[C@H](C)[C@@H](O[C@H]2C[C@@](C)(OC)[C@@H](O)[C@H](C)O2)[C@H](C)[C@@H](O[C@@H]2O[C@H](C)C[C@H](N(C)C(C)C)[C@H]2O)[C@](C)(O)C[C@@H](C)[C@H](OCC(=O)NC)[C@H](C)[C@@H](O)[C@]1(C)O | 0.058 | 128 (≈ 153 µM) | 89 |  | 
CC[C@H]1OC(=O)[C@H](C)[C@@H](O[C@H]2C[C@@](C)(OC)[C@@H](O)[C@H](C)O2)[C@H](C)[C@@H](O[C@@H]2O[C@H](C)C[C@H](N(C)C)[C@H]2O)[C@](C)(O)C[C@@H](C)C(=O)[C@H](C)[C@@H](O)[C@]1(C)O [ERYTHROMYCIN] | 1.2 |  | 97 |  | 
CC[C@H]1OC(=O)[C@H](C)[C@@H](O[C@H]2C[C@@](C)(OC)[C@@H](O)[C@H](C)O2)[C@H](C)[C@@H](O[C@@H]2O[C@H](C)C[C@H](N(C)C(C)C)[C@H]2O)[C@](C)(O)C[C@@H](C)[C@H](OCCNC(=N)N)[C@H](C)[C@@H](O)[C@]1(C)O | 3.6 |  |  |  | 
CC[C@H]1OC(=O)[C@H](C)[C@@H](O[C@H]2C[C@@](C)(OC)[C@@H](O)[C@H](C)O2)[C@H](C)[C@@H](O[C@@H]2O[C@H](C)C[C@H](N(C)C(C)C)[C@H]2O)[C@](C)(O)C[C@@H](C)[C@H](OCc2c[nH]cn2)[C@H](C)[C@@H](O)[C@]1(C)O | 0.063 |  |  | 48 | 98
CC[C@H]1OC(=O)[C@H](C)[C@@H](O[C@H]2C[C@@](C)(OC)[C@@H](O)[C@H](C)O2)[C@H](C)[C@@H](O[C@@H]2O[C@H](C)C[C@H](N(C)C(C)C)[C@H]2O)[C@](C)(O)C[C@@H](C)[C@H](OCCNC(C)C)[C@H](C)[C@@H](O)[C@]1(C)O | 2 | 64 (≈ 75.4 µM) |  | 40 | 93
CC[C@H]1OC(=O)[C@H](C)[C@@H](O[C@H]2C[C@@](C)(OC)[C@@H](O)[C@H](C)O2)[C@H](C)[C@@H](O[C@@H]2O[C@H](C)C[C@H](N(C)C(C)C)[C@H]2O)[C@](C)(O)C[C@@H](C)[C@H](OCCNC(C)=O)[C@H](C)[C@@H](O)[C@]1(C)O | 0.048 | > 128 | 94 | 47 | 73
CC[C@H]1OC(=O)[C@H](C)[C@@H](O[C@H]2C[C@@](C)(OC)C[C@H](C)O2)[C@H](C)[C@@H](O[C@@H]2O[C@H](C)C[C@H](N(C)C(C)C)[C@H]2O)[C@]2(C)CC(C)=C(O2)[C@H](C)C(=O)[C@]1(C)OC | 0.011 |  | 9 | 84 | 100

Second part, led by results:

EC50 [1] [µM] | MIC (Streptococcus pneumoniae) [µg/mL] | SMILES | Activity [2] [%] | inhibition at 30 µM (hERG (KCNH2) [3]) [%] | inhibition at 300 µM (hERG (KCNH2) [4]) [%]
0.11 | 128 (≈ 149 µM) | CC[C@H]1OC(=O)[C@H](C)[C@@H](O[C@H]2C[C@@](C)(OC)[C@@H](O)[C@H](C)O2)[C@H](C)[C@@H](O[C@@H]2O[C@H](C)C[C@H](N(C)C(C)C)[C@H]2O)[C@](C)(O)C[C@@H](C)[C@H](OCc2cc(C)on2)[C@H](C)[C@@H](O)[C@]1(C)O | 78 | 45 | 90
0.42 | 128 (≈ 150 µM) | CC[C@H]1OC(=O)[C@H](C)[C@@H](O[C@H]2C[C@@](C)(OC)[C@@H](O)[C@H](C)O2)[C@H](C)[C@@H](O[C@@H]2O[C@H](C)C[C@H](N(C)C(C)C)[C@H]2O)[C@](C)(O)C[C@@H](C)[C@H](OCc2ccncc2)[C@H](C)[C@@H](O)[C@]1(C)O |  | 68 | 100
0.054 | 128 (≈ 151 µM) | CC[C@H]1OC(=O)[C@H](C)[C@@H](O[C@H]2C[C@@](C)(OC)[C@@H](O)[C@H](C)O2)[C@H](C)[C@@H](O[C@@H]2O[C@H](C)C[C@H](N(C)C(C)C)[C@H]2O)[C@](C)(O)C[C@@H](C)[C@H](OCc2nc[nH]n2)[C@H](C)[C@@H](O)[C@]1(C)O | 97 | 8 | 40
2.3 | 128 (≈ 159 µM) | CC[C@H]1OC(=O)[C@H](C)[C@@H](O[C@H]2C[C@@](C)(OC)[C@@H](O)[C@H](C)O2)[C@H](C)[C@@H](O[C@@H]2O[C@H](C)C[C@H](N(C)C(C)C)[C@H]2O)[C@](C)(O)C[C@@H](C)[C@H](OCCN)[C@H](C)[C@@H](O)[C@]1(C)O |  | 25 | 76
0.24 | > 128 | CC[C@H]1OC(=O)[C@H](C)[C@@H](O[C@H]2C[C@@](C)(OC)[C@@H](O)[C@H](C)O2)[C@H](C)[C@@H](O[C@@H]2O[C@H](C)C[C@H](N(C)C(C)C)[C@H]2O)[C@](C)(O)C[C@@H](C)[C@H](OCCNS(C)(=O)=O)[C@H](C)[C@@H](O)[C@]1(C)O | 94 | 12 | 79
0.007 |  | CC[C@H]1OC(=O)[C@H](C)[C@@H](O[C@H]2C[C@@](C)(OC)CC(C)O2)[C@H](C)[C@@H](O[C@@H]2O[C@H](C)C[C@H](N(C)CC)[C@H]2O)C2(C)CC(C)=C(O2)[C@H](C)[C@@H](O)[C@H]1C (single isomer, unassigned) | 22 |  | 
0.031 | > 128 | CC[C@H]1OC(=O)[C@H](C)[C@@H](O[C@H]2C[C@@](C)(OC)[C@@H](O)[C@H](C)O2)[C@H](C)[C@@H](O[C@@H]2O[C@H](C)C[C@H](N(C)C(C)C)[C@H]2O)[C@](C)(O)C[C@@H](C)[C@H](OCCNC=O)[C@H](C)[C@@H](O)[C@]1(C)O | 100 | 8 | 47
0.21 | 128 (≈ 141 µM) | CCCNC(=S)NCCO[C@@H]1[C@H](C)[C@@H](O)[C@](C)(O)[C@@H](CC)OC(=O)[C@H](C)[C@@H](O[C@H]2C[C@@](C)(OC)[C@@H](O)[C@H](C)O2)[C@H](C)[C@@H](O[C@@H]2O[C@H](C)C[C@H](N(C)C(C)C)[C@H]2O)[C@](C)(O)C[C@H]1C |  | 53 | 100
0.26 |  | CC[C@H]1OC(=O)[C@H](C)[C@@H](O[C@H]2C[C@@](C)(OC)[C@@H](O)[C@H](C)O2)[C@H](C)[C@@H](O[C@@H]2O[C@H](C)C[C@H](N(C)C(C)C)[C@H]2O)[C@](C)(O)C[C@@H](C)[C@H](O)[C@H](C)[C@@H](O)[C@]1(C)O [3 9-DIHYDRO-N-DESMETHYL-N-ISOPROPYLERYTHROMYCIN A] | 85 |  | 
0.29 | 128 (≈ 149 µM) | CC[C@H]1OC(=O)[C@H](C)[C@@H](O[C@H]2C[C@@](C)(OC)[C@@H](O)[C@H](C)O2)[C@H](C)[C@@H](O[C@@H]2O[C@H](C)C[C@H](N(C)C(C)C)[C@H]2O)[C@](C)(O)C[C@@H](C)[C@H](OCc2nccs2)[C@H](C)[C@@H](O)[C@]1(C)O |  | 61 | 100
0.13 | 128 (≈ 148 µM) | CC[C@H]1OC(=O)[C@H](C)[C@@H](O[C@H]2C[C@@](C)(OC)[C@@H](O)[C@H](C)O2)[C@H](C)[C@@H](O[C@@H]2O[C@H](C)C[C@H](N(C)C(C)C)[C@H]2O)[C@](C)(O)C[C@@H](C)[C@H](OCCNC(=O)OC)[C@H](C)[C@@H](O)[C@]1(C)O |  | 40 | 95
0.48 | 128 (≈ 146 µM) | CC[C@H]1OC(=O)[C@H](C)[C@@H](O[C@H]2C[C@@](C)(OC)[C@@H](O)[C@H](C)O2)[C@H](C)[C@@H](O[C@@H]2O[C@H](C)C[C@H](N(C)C(C)C)[C@H]2O)[C@](C)(O)C[C@@H](C)[C@H](OCc2csc(C)n2)[C@H](C)[C@@H](O)[C@]1(C)O |  | 63 | 100
0.22 | > 120 | CCNC(=S)NCCO[C@@H]1[C@H](C)[C@@H](O)[C@](C)(O)[C@@H](CC)OC(=O)[C@H](C)[C@@H](O[C@H]2C[C@@](C)(OC)[C@@H](O)[C@H](C)O2)[C@H](C)[C@@H](O[C@@H]2O[C@H](C)C[C@H](N(C)C(C)C)[C@H]2O)[C@](C)(O)C[C@H]1C |  | 36 | 88
0.037 | 128 (≈ 135 µM) | CC[C@H]1OC(=O)[C@H](C)[C@@H](O[C@H]2C[C@@](C)(OC)[C@@H](O)[C@H](C)O2)[C@H](C)[C@@H](O[C@@H]2O[C@H](C)C[C@H](N(C)C(C)C)[C@H]2O)[C@](C)(O)C[C@@H](C)[C@H](OCCNC(=O)c2ccc3[nH]cnc3c2)[C@H](C)[C@@H](O)[C@]1(C)O | 94 | 71 | 100
